Ecoli rRNA inh = reduced GFP signal of wild-type E. coli, primary screen, bacterial rRNA inhibitor project, GFP/RFP fluorescence, OD600, single point; GFP signal change (wild-type ribosome), % (test concentration not listed); E. coli WT GFP vs humanized-ribosome RFP mutants, 24 h; stronger effect = lower value; DMSO median 0, no signal -100; AID 720706, 2013; 350,000 compounds, 1.6% hits;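 active = significant combined selectivity score with lowered wild-type GFP, culture density cut under 30%, mutant RFP and density less affected; inactive = any of these conditions unmet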
FGF22 binding = binders of human FGF22 protein, primary screen, FGF22 synaptogenesis inhibitor project, biophysical, thermal shift, single point | Fibroblast growth factor 22 (Homo sapiens), Q9HCT0 | recombinant FGF22 thermal shift, SYPRO orange fluorescence; percent of sucrose octasulfate shift, DMSO zero | activity (Tm shift, normalised), % at 9.99 µM | 340,000 compounds, 1.5% hits | AID 651658, 2012;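 active = mean Tm shift, scaled 0 neutral to 100 positive control, at about 1.3% or above, every replicate too, limit read from the data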
SIRT5 block = SIRT5 desuccinylase inhibitors, primary screen, biochemical, fluorescence imaging, single point, set 5; Purified SirT5, succinyl-peptide AMC, trypsin-coupled fluorescence; inhibition, % at 15 µM; 330,000 compounds, 1.1% hits; AID 652115, 2013; in the data active = inhibition above about 15%
E-sel inducer = E-selectin induction in HUVECs, primary screen, imaging, HUVEC, immunofluorescence imaging, single point; normalized: neutral wells 0, TNF-alpha wells 100; activation, % at 7.58 µM; 260,000 compounds, 0.37% hits; AID 686992, 2013;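 active = mean E-selectin-positive cell signal at least 10% of the positive control, reached in at least 60% of replicates, without over 20% cell loss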
Target sequence (P16581 whole entry, looked up): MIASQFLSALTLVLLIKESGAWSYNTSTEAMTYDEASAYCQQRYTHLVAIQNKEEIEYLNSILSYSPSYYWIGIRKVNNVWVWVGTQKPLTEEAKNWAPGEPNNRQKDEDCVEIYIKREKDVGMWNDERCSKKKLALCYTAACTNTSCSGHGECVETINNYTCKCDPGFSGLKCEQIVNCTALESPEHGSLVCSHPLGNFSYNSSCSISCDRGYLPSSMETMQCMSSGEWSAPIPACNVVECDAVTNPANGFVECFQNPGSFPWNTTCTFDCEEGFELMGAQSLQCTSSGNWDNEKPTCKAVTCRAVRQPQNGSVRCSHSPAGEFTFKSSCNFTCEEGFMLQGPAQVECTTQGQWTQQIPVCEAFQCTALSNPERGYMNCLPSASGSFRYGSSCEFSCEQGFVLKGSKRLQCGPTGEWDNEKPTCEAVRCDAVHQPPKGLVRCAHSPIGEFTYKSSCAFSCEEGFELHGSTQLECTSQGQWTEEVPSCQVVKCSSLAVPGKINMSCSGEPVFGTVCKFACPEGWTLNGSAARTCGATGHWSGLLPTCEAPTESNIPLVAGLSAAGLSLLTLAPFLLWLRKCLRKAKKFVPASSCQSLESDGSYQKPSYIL
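System: HUVEC / Compound: single concentration / Signal: immunofluorescence imaging / Read-out: percent E-selectin-positive cells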
FN deposition inh = inhibitors of fibronectin matrix deposition, primary screen, AH1F cells, Alexa488-fibronectin fluorescence, plate reader. 350,000 compounds, 0.086% hits. inhibition, % at 12.6 µM. AH1F fibroblasts, overnight;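 active = mean inhibition across replicates of 30% or more, regardless of how many single replicates reach that level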;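 also: positive control wells lacked labelled fibronectin entirely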
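Test system: AH1F fibroblast monolayer depositing Alexa488-labelled fibronectin into matrix. Input: 10000 cells per well. Technique: fluorescence, ex 485 nm, em 525 nm. Buffer or medium: DMEM plus 2% serum, read in PBS. Timing: 1 h cell adhesion before compound, then overnight fibronectin incubation. Compound: single dose, pinned. Read-out basis: inhibition from reduced deposited-fibronectin fluorescence.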
Statin myotox sup = suppressors of statin myotoxicity in C2C12 myotubes, primary screen, cell-based, single point, plate reader; C2C12 myotubes + simvastatin, ATP luminescence, 48 h; scaled: DMSO 0, geranylgeraniol control 100; rescue of ATP level, % at 7.49 µM; 330,000 compounds, 0.78% hits;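 active = mean ATP rescue above about 67%, or every replicate alone reaching that limit, limit read from the data, passing the limit was not always enough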;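 also: myotubes were challenged with 10 µM simvastatin during compound exposure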
Active calls of the source: *; ! = not confirmed by another sample. An excerpt weighted towards active compounds, which were near 4% of everything screened.

Results for COCC(=O)Nc1ccc2c(c1)OC[C@H](C)N(C(=O)c1ccccn1)C[C@@H](C)[C@@H](OC)CN(C)C2=O ?
Ecoli rRNA inh: 0; E-sel inducer: 0; FN deposition inh: -3; Statin myotox sup: 0

How did Cc1ccc(/C=N/Nc2ncc(Cl)cc2Cl)s1 do in these assays?
Ecoli rRNA inh: -22*; FGF22 binding: 0; SIRT5 block: -2

How did Cc1ccc(OCCOc2cccc3ccc(C)nc23)c([N+](=O)[O-])c1 do in these assays?
Ecoli rRNA inh: -21*; FGF22 binding: 1; SIRT5 block: 2; E-sel inducer: 2; Statin myotox sup: -11

Results for CCS(=O)(=O)N1CC2(C1)CN(S(=O)(=O)c1cn(C)cn1)[C@H](CO)c1[nH]c3cc(OC)ccc3c12 ?
Ecoli rRNA inh: 2; FGF22 binding: 0; SIRT5 block: -1; E-sel inducer: 0; FN deposition inh: 0

How did CCOC(=O)CCCc1ccc(/C(C)=N/NC(N)=S)cc1 do in these assays?
Ecoli rRNA inh: -44*; FGF22 binding: 0; SIRT5 block: -1; FN deposition inh: -16

What do the screens show for `C[C@@H]1CN([C@H](C)CO)C(=O)c2cc(NC(=O)c3ccncc3)ccc2O[C@H]1CN(C)Cc1ccncc1`?
Ecoli rRNA inh: 2; FGF22 binding: 0; SIRT5 block: 6; E-sel inducer: 0; Statin myotox sup: -3

Results for C[C@@H]1CCCCO[C@@H](CN(C)Cc2ccc(Cl)c(Cl)c2)[C@H](C)CN([C@@H](C)CO)C(=O)c2cc(NC(=O)NC3CCCCC3)ccc2O1 ?
Ecoli rRNA inh: 0; FGF22 binding: -1; SIRT5 block: 1; E-sel inducer: 0; Statin myotox sup: 15

Results for Cc1ccc(S(=O)(=O)N(C)C[C@@H]2OCCCC[C@H](C)Oc3ccc(NS(=O)(=O)c4ccccc4)cc3C(=O)N([C@H](C)CO)C[C@H]2C)cc1 ?
Ecoli rRNA inh: -1; FGF22 binding: -1; SIRT5 block: 18*; E-sel inducer: 0; FN deposition inh: -19; Statin myotox sup: -1

Results for COC(=O)c1ccc2nc(-c3cccc(Cl)c3)c(Cc3ccsc3)n2c1 ?
Ecoli rRNA inh: -9; FGF22 binding: 0; SIRT5 block: 0; E-sel inducer: 1; FN deposition inh: -13; Statin myotox sup: -5

How did OCCNc1nc(Nc2ccccc2Oc2ccccc2)nc(N2CCCC2)n1 do in these assays?
Ecoli rRNA inh: -25; FGF22 binding: 0; SIRT5 block: -4; E-sel inducer: 0; FN deposition inh: -2; Statin myotox sup: 10

What do the screens show for `COc1cc(OC)cc(-c2nc3ccccc3c(=O)n2OC(=O)c2ccc(Br)cc2)c1`?
Ecoli rRNA inh: -25*; FGF22 binding: 1.7*; SIRT5 block: 2; E-sel inducer: 0; FN deposition inh: -9

Results for CN(C)C(=O)c1cc(C(=O)c2ccc(Cl)cc2Cl)c[nH]1 ?
Ecoli rRNA inh: -18; FGF22 binding: 0; SIRT5 block: 8; E-sel inducer: 22; FN deposition inh: -3; Statin myotox sup: 6

How did C[C@@H]1CN([C@H](C)CO)C(=O)c2cc(NS(=O)(=O)c3ccccc3)ccc2O[C@@H](C)CCCCO[C@@H]1CN(C)C(=O)C1CCCCC1 do in these assays?
Ecoli rRNA inh: -3; FGF22 binding: 0; SIRT5 block: 3; E-sel inducer: 0; FN deposition inh: 0; Statin myotox sup: 8

How did O=C(NCCc1ccc(Cl)cc1)c1ccc2[nH]c(=O)c(=O)[nH]c2c1 do in these assays?
Ecoli rRNA inh: -25*; FGF22 binding: 0; SIRT5 block: -5; FN deposition inh: 3; Statin myotox sup: 0

How did COc1ccc(C(C(=O)NC2CCCCC2)n2c(=O)c(-c3ccco3)nc3ccccc32)cc1 (centres undefined) do in these assays?
Ecoli rRNA inh: 7; FGF22 binding: 0; SIRT5 block: 3; E-sel inducer: 0; FN deposition inh: -12

What do the screens show for `COc1cccc(NC(=O)N(C)C[C@H]2Oc3ncc(C4=CCCCC4)cc3C(=O)N([C@H](C)CO)C[C@@H]2C)c1`?
Ecoli rRNA inh: 2; FGF22 binding: -1; SIRT5 block: 20*; E-sel inducer: 0; Statin myotox sup: 16

How did CC1(C)Cc2c(C#N)c(SCC(=O)c3ccccc3)nc(N3CCOCC3)c2CS1 do in these assays?
FN deposition inh: 48*; Statin myotox sup: -26

Results for COc1ccccc1NC(=O)N1C[C@@H](O)COC[C@@H]2O[C@H](CC(=O)NCCc3ccccc3)CC[C@H]21 ?
Ecoli rRNA inh: 0; FGF22 binding: 0; SIRT5 block: 7; E-sel inducer: 0; FN deposition inh: -2; Statin myotox sup: -3

Results for C[C@@H]1CN([C@H](C)CO)C(=O)c2cc(NC(=O)CCCCCC(=O)Nc3ccccc3N)ccc2O[C@H]1CN(C)C(=O)NC1CCCCC1 ?
Ecoli rRNA inh: 1; FGF22 binding: 0; E-sel inducer: 0

How did COC(=O)CNC(=O)C1CCCN1C(=O)CNC(=O)OCc1ccccc1 (centres undefined) do in these assays?
Ecoli rRNA inh: -1; FGF22 binding: 0; SIRT5 block: -1; E-sel inducer: 0; FN deposition inh: -4

Results for CCC(C(=O)NCc1ccccc1)n1c(-c2ccc3c(c2)CCO3)nc2ccccc21 (centres undefined) ?
Ecoli rRNA inh: -31; FGF22 binding: 0; E-sel inducer: 0; FN deposition inh: -2

Results for C[C@@H]1CN([C@@H](C)CO)C(=O)c2cc(NC(=O)Nc3ccccc3)ccc2O[C@H]1CN(C)Cc1ccc(-c2ccccc2)cc1 ?
Ecoli rRNA inh: -1; FGF22 binding: 0; SIRT5 block: 1; E-sel inducer: 0; Statin myotox sup: 1

What do the screens show for `COCC(=O)N(C)C[C@@H]1Oc2cc(-c3ccc(F)cc3)ccc2S(=O)(=O)N([C@H](C)CO)C[C@H]1C`?
Ecoli rRNA inh: -6; FGF22 binding: 0; SIRT5 block: 4; E-sel inducer: 58*!; FN deposition inh: -4; Statin myotox sup: -10

How did COc1ccc(S(=O)(=O)N2CCC(O)(c3ccc(Cl)cc3)CC2)cc1OC do in these assays?
Ecoli rRNA inh: -24*; FGF22 binding: 0; SIRT5 block: 0; E-sel inducer: 1; FN deposition inh: 5; Statin myotox sup: 9

Results for COc1ccc([C@H]2CC(=O)C=C(c3ccc4ccccc4c3)C2)cc1OC ?
Ecoli rRNA inh: -17; FGF22 binding: 0; SIRT5 block: 15*; E-sel inducer: 0; FN deposition inh: -10; Statin myotox sup: 1
